For one data set, the system named is RXRβ. The data set is described as follows: Hepatic mRNA expression. The data set is classed as in vivo, Sprague-Dawley rat. As to conditions: rat liver; 250 mg/kg bw/day by gavage, 7 days; vs control. The essentials: (§1)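 Male Sprague-Dawley rats (4 weeks old, 7-day quarantine) were randomised to a corn-oil control or test compound at 250 mg/kg bw/day in corn oil by oral gavage for 7 days, n = 5 per group. Liver was taken at sacrifice. mRNA was measured by quantitative real-time PCR, normalised to β2 microglobulin (B2m), with relative expression by 2−ΔΔCt. Mean ± SE reported; significance at p 0.05.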

For data set [1] the following is noted: rat.
Data set [2] in a line: In vitro microsomal incubation, human liver microsomes. The following applies: for formation of 2,4,6-TBP as a result of biotransformation: human liver microsomes; for share of the total TTBP-TAZ metabolite concentrations: metabolite formed from TTBP-TAZ in liver microsome incubations, target screening.
A further data set relates to PLIN. The data set is described as follows: Hepatic mRNA expression. The format is in vivo, Sprague-Dawley rat. The following applies: rat liver; 250 mg/kg bw/day by gavage, 7 days; vs control.
The conditions of data set [3]: human; for share of the total TTBP-TAZ metabolite concentrations: 2 h.
Data set [4] can be described thus: Occurrence of TTBP-TAZ and 2,4,6-TBP in blood and liver of orally exposed rats. The arrangement: species or system Sprague-Dawley rat. The following applies: in vivo, 250 mg/kg/day.
Another data set has as its system VEGF. In words: Hepatic mRNA expression. The format is in vivo, Sprague-Dawley rat. The following applies: rat liver; 250 mg/kg bw/day by gavage, 7 days; vs control. Put shortly: as §1
A further data set relates to RXRγ. In words: Hepatic mRNA expression. The data set is classed as in vivo, Sprague-Dawley rat. The following applies: rat liver; 250 mg/kg bw/day by gavage, 7 days; vs control. Put shortly:
as §1

The test system of another data set is INFγ. In words: Hepatic mRNA expression. The format is in vivo, Sprague-Dawley rat. The following applies: rat liver; 250 mg/kg bw/day by gavage, 7 days; vs control. The essentials: as §1
The next data set has as its system CAT. In words: Hepatic mRNA expression. The format is in vivo, Sprague-Dawley rat. The following applies: rat liver; 250 mg/kg bw/day by gavage, 7 days; vs control. The essentials:
as §1

The test system of the next data set is AhR. The data set is described as follows: Hepatic mRNA expression. The data set is classed as in vivo, Sprague-Dawley rat. The following applies: rat liver; 250 mg/kg bw/day by gavage, 7 days; vs control. Put shortly: as §1
A further data set has as its system TG. In words: Hepatic mRNA expression. The format is in vivo, Sprague-Dawley rat. As to conditions: rat liver; 250 mg/kg bw/day by gavage, 7 days; vs control. The essentials: as §1
The test system of a further data set is MYC. In words: Hepatic mRNA expression. The data set is classed as in vivo, Sprague-Dawley rat. As to conditions: rat liver; 250 mg/kg bw/day by gavage, 7 days; compared to the 2,4,6 TBP exposure group.
The subject of the next data set is HOMX1. The data set is described as follows: Hepatic mRNA expression. The data set is classed as in vivo, Sprague-Dawley rat. As to conditions: rat liver; 250 mg/kg bw/day by gavage, 7 days; vs control. The essentials: as §1
A short description of data set [5]: In vitro microsomal incubation, rat liver microsomes. As to conditions: for formation of 2,4,6-TBP as a result of biotransformation: rat liver microsomes. In general terms: Microsomes from liver hold many membrane-bound enzymes, among them those of drug oxidation.
Another data set has as its system PXR. The data set is described as follows: Hepatic mRNA expression. The format is in vivo, Sprague-Dawley rat.
Another data set deals with AOX1. The data set is described as follows: Hepatic mRNA expression. The data set is classed as in vivo, Sprague-Dawley rat. As to conditions: rat liver; 250 mg/kg bw/day by gavage, 7 days; vs control. The essentials:
as §1

For another data set, the system named is LPL. In words: Hepatic mRNA expression. The format is in vivo, Sprague-Dawley rat. As to conditions: rat liver; 250 mg/kg bw/day by gavage, 7 days; vs control. The essentials: as §1
The next data set deals with TNFα. In words: Hepatic mRNA expression. The format is in vivo, Sprague-Dawley rat. As to conditions: rat liver; 250 mg/kg bw/day by gavage, 7 days; vs control. Put shortly:
as §1

A further data set has as its system RXRα. The data set is described as follows: Hepatic mRNA expression. The format is in vivo, Sprague-Dawley rat. As to conditions: rat liver; 250 mg/kg bw/day by gavage, 7 days; vs control. The essentials: as §1
A further data set relates to SOD1. In words: Hepatic mRNA expression. The data set is classed as in vivo, Sprague-Dawley rat. As to conditions: rat liver; 250 mg/kg bw/day by gavage, 7 days; vs control. The essentials: as §1
Another data set relates to ANGPTL4. In words: Hepatic mRNA expression. The data set is classed as in vivo, Sprague-Dawley rat. As to conditions: rat liver; 250 mg/kg bw/day by gavage, 7 days; vs control. Put shortly:
as §1

For a further data set, the system named is HIF1α. The data set is described as follows: Hepatic mRNA expression. The data set is classed as in vivo, Sprague-Dawley rat. As to conditions: rat liver; 250 mg/kg bw/day by gavage, 7 days; vs control. The essentials:
as §1

Another data set relates to TSH. In words: Hepatic mRNA expression. The data set is classed as in vivo, Sprague-Dawley rat. As to conditions: rat liver; 250 mg/kg bw/day by gavage, 7 days; vs control. The essentials: as §1
The conditions of data set [6]: animal studies; ref Mörck et al., 2003; cited from earlier work.
For a further data set, the system named is THRβ. In words: Hepatic mRNA expression. The format is in vivo, Sprague-Dawley rat. The following applies: rat liver; 250 mg/kg bw/day by gavage, 7 days; vs control. Put shortly: as §1
The next data set deals with PPARδ. The data set is described as follows: Hepatic mRNA expression. The data set is classed as in vivo, Sprague-Dawley rat. As to conditions: rat liver; 250 mg/kg bw/day by gavage, 7 days; vs control. Put shortly:
as §1

The subject of another data set is IL-6. The data set is described as follows: Hepatic mRNA expression. The format is in vivo, Sprague-Dawley rat. The following applies: rat liver; 250 mg/kg bw/day by gavage, 7 days; vs control. The essentials: as §1
Data set [7] in a line: Relative body, liver and thyroid weights of exposed rats. The data set is classed as in vivo, Sprague-Dawley rat. As to conditions: 250 mg/kg bw/day by gavage, 7 days, vs control (Table S2).
For another data set, the system named is LXR. The data set is described as follows: Hepatic mRNA expression. The data set is classed as in vivo, Sprague-Dawley rat. The following applies: rat liver; 250 mg/kg bw/day by gavage, 7 days; vs control. Put shortly: as §1
In the next data set the test system is PPARγ. In words: Hepatic mRNA expression. The following applies: rat liver; 250 mg/kg bw/day by gavage, 7 days; vs control. The data set is classed as in vivo, Sprague-Dawley rat. Put shortly:
as §1

Where two headings read alike, the source gives them in different places.

In the case of `Brc1cc(Br)c(Oc2nc(Oc3c(Br)cc(Br)cc3Br)nc(Oc3c(Br)cc(Br)cc3Br)n2)c(Br)c1` [TTBP-TAZ, 2,4,6-tris-(2,4,6-tribromophenoxy)-1,3,5-triazine], in the data set with RXRβ, the “RXRβ mRNA expression” value is “downregulated significantly”. Also, the “2,4,6-TBP formation rate” value in [1] (Sprague-Dawley, pH 7.4) turned out to be 12.8 µL/min/mg; in data set [3] (pH 7.4) it was 22.3 µL/min/mg. Also, the “In vitro intrinsic clearance rate (CLint), depletion” value in data set [1] (microsomes) is 5.33 µL/min/mg; in [3] (microsomes) it was 10.3 µL/min/mg. Moreover, the half-life was 1.1 h in [2] (human, liver microsomes, pH 7.4) and 2.2 h in data set [5] (Sprague-Dawley, rat, liver microsomes, pH 7.4). In the data set with PLIN, the “PLIN mRNA expression, fold change” value was 28 fold. Further, the “concentration of 2,4,6-TBP in rat blood” value in [4] (male, Sprague-Dawley, 7 days) is recorded as 50 ± 14 μg/g lipid weight (lw). Also, the “concentration of 2,4,6-TBP in rat liver” value in [4] (male, Sprague-Dawley, 7 days) is given as 270 ± 110 μg/g lipid weight (lw). For the same compound, the “TTBP-TAZ detected in blood samples” value in [4] (rat) is “no TTBP-TAZ was detected”. In data set [4] (rat), the “TTBP-TAZ detected in liver samples” value is reported as “no TTBP-TAZ was detected”. For the same compound, the “VEGF mRNA expression” value in the data set on VEGF was “significantly inhibited”. Besides, the “RXRγ mRNA expression” value in the data set on RXRγ is reported as “downregulated significantly”. In addition, in the data set on INFγ, the “INFγ mRNA expression” value is “significantly reduced”. Further, the “CAT mRNA expression” value with CAT is listed as “significantly inhibited”. In addition, the “AhR mRNA expression, fold change compared to control” value with AhR is recorded as 18 fold. Also, the “TG mRNA expression” value with TG was “inhibition”. For the same compound, in the data set with MYC, the “MYC mRNA expression” value is “significantly induced”. Besides, the “HOMX1 mRNA expression” value in the data set on HOMX1 is “significantly inhibited”. Besides, the “PXR mRNA expression” value with PXR (rat, in vivo, 250 mg/kg/day) was “downregulated significantly”. Also, the “AOX1 mRNA expression” value in the data set with AOX1 is given as “significantly inhibited”. Also, the “LPL mRNA expression” value in the data set on LPL is reported as “significantly inhibited”. Further, the “TNFα mRNA expression” value with TNFα is recorded as “significantly reduced”. Moreover, the “RXRα mRNA expression” value with RXRα is on record as “downregulated significantly”. Moreover, the “SOD1 mRNA expression” value in the data set with SOD1 was “significantly inhibited”. The “ANGPTL4 mRNA expression” value with ANGPTL4 is “significantly inhibited”. For the same compound, the “HIF1α mRNA expression” value in the data set with HIF1α is “significantly inhibited”. In addition, the “TSH mRNA expression” value in the data set with TSH is “significantly induced”.

Take `Brc1c(Br)c(Br)c(CCc2c(Br)c(Br)c(Br)c(Br)c2Br)c(Br)c1Br` [DBDPE, decabromodiphenyl ethane]: the “formation of 2,4,6-TBP as a result of biotransformation” value in data set [2] and in [5] was “not formed” each time. Moreover, the excreted in feces in [6] is 90%.

Take `COc1c(Br)cc(Br)cc1Br` [2,4,6-TBA, 2,4,6-tribromoanisole]: the “share of the total TTBP-TAZ metabolite concentrations” value (“share” for short) in [3] (pH 7.4) came out at 0.02%.

In the case of `Oc1cc(Br)c(Br)cc1Br` [2,4,5-TBP, 2,4,5-Tribromophenol], the “share” value in [3] (pH 7.4) is on record as 12.6%.

Turning to `Oc1ccc(Br)cc1Br` [2,4-DBP, 2,4-dibromophenol], the “share” value in [2] amounted to 0.19%.

On to `Oc1c(Br)cc(Br)cc1Br` [2,4,6-TBP, 2,4,6-Tribromophenol], for which the “RXRβ mRNA expression” value in the data set with RXRβ is reported as “significantly downregulated”. Also, the “THRβ mRNA expression” value with THRβ is recorded as “significantly inhibited”. The “share” value in [2] was determined as 87%. Also, the “concentration ratio of 2,4,6-TBP to 2,4,5-TBP” value in [2] (metabolites of TTBP-TAZ incubation) was 6.9. Further, the “PLIN mRNA expression, fold change” value in the data set on PLIN is 2.4 fold. Further, the “VEGF mRNA expression” value with VEGF is reported as “significantly inhibited”. Besides, in the data set on PPARδ, the “PPARδ mRNA expression” value is “significantly downregulated”. For the same compound, the “RXRγ mRNA expression” value in the data set on RXRγ is “significantly downregulated”. In addition, the “INFγ mRNA expression” value in the data set with INFγ is “significantly decreased”. In the data set on CAT, the “CAT mRNA expression” value is “significantly inhibited”. Further, the “HOMX1 mRNA expression” value with HOMX1 is reported as “significantly inhibited”. Besides, the “PXR mRNA expression” value with PXR (rat liver, 250 mg/kg bw/day by gavage, 7 days, vs control) is listed as “significantly downregulated”. Moreover, the “LPL mRNA expression” value in the data set with LPL is “significantly inhibited”. Besides, the “TNFα mRNA expression” value with TNFα is recorded as “significantly decreased”. Further, the “RXRα mRNA expression” value in the data set on RXRα is given as “significantly downregulated”. Also, in the data set on IL-6, the “IL-6 mRNA expression” value is “significantly decreased”. Also, the “relative body, liver, and thyroid weights” value in [7] is recorded as “No significant difference”. Moreover, the “SOD1 mRNA expression” value in the data set on SOD1 is “significantly inhibited”. In addition, the “LXR mRNA expression” value with LXR is reported as “significantly downregulated”. Also, the “ANGPTL4 mRNA expression” value in the data set with ANGPTL4 is reported as “significantly inhibited”. In addition, the “HIF1α mRNA expression” value in the data set on HIF1α is given as “significantly inhibited”. Besides, the “PPARγ mRNA expression” value with PPARγ is listed as “significantly downregulated”. Further, the “TSH mRNA expression” value with TSH is “significantly induced”.

Consider `CC(C)(c1cc(Br)c(O)c(Br)c1)c1cc(Br)c(O)c(Br)c1` [TBBPA, tetrabromobisphenol A], for which the “formation of 2,4,6-TBP as a result of biotransformation” value in [2] and in data set [5] was “not formed” in each case.

As usually defined, the half-life is the time needed for the level to fall by half in the phase considered.

The values above are taken from publication PMC8688301 (Environment international, 2021).
